Assay [1] deals with T1, Ectonucleotide pyrophosphatase/phosphodiesterase family member 1 (Homo sapiens, UniProt P22413).
T1 sequence (P22413 whole entry): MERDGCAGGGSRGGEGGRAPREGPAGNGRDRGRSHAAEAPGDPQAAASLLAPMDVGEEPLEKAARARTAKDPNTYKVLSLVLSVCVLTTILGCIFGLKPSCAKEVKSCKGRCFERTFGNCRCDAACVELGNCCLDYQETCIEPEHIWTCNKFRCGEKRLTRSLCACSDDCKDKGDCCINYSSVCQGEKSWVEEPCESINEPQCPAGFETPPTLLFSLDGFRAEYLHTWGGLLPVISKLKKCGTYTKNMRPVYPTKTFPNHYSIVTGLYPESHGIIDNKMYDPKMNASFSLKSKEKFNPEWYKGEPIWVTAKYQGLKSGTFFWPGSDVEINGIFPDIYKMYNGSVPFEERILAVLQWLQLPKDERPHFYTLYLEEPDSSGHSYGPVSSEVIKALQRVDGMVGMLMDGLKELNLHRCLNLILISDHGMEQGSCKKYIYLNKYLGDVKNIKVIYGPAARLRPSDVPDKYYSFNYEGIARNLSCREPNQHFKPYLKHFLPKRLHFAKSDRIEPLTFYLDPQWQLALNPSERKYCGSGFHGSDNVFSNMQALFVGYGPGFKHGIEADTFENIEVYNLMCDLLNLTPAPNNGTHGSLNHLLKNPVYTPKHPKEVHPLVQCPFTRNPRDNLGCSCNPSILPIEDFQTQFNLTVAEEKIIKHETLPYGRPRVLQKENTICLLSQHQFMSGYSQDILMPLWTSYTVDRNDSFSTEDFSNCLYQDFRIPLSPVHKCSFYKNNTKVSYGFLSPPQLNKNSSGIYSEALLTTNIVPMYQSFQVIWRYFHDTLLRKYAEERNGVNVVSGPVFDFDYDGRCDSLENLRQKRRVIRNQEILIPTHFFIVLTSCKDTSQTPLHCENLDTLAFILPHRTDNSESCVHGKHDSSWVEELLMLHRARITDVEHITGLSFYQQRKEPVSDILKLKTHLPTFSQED
Briefly: Mixed type inhibition of human NPP1 using pNP-TMP as substrate after 20 mins by Dixon and Cornish-Bowden method. The method, boiled down: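 Human NPP1 (COS-7 lysate) is tested with pNP-TMP hydrolysis at 37 °C in pH 8.5 Tris buffer, reading p-nitrophenol at […]. Substrate is 25, 50 and 100 μM, and inhibitor is 0, 25, 50 and 100 μM. Inhibition type, Ki and Ki′ (EIS complex dissociation constant) come from Dixon and Cornish–Bowden plots of three independent experiments.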

The target of assay [2] is T2, Ectonucleoside triphosphate diphosphohydrolase 2 (Homo sapiens) (UniProt Q9Y5L3).
T2 sequence (whole entry): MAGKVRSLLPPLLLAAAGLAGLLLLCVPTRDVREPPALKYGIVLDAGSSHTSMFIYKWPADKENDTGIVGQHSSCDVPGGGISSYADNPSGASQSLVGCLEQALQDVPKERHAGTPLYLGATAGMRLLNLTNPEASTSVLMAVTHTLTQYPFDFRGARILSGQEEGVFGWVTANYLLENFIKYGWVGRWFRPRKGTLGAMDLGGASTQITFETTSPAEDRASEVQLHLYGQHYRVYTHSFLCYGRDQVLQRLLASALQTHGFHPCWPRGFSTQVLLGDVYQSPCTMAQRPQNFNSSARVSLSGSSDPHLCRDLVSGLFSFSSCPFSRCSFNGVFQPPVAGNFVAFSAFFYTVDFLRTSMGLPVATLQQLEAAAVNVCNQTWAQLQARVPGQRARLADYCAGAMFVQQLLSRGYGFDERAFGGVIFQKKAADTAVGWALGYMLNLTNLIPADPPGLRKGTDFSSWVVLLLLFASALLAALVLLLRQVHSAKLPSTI
The experiment in a line: Inhibition of human NTPDase-2 using ATP as substrate assessed as inorganic phosphate release at 100 uM after 15 mins relative to control. The method, boiled down: (§1)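 Protein extracts are from COS-7 cells transiently transfected with human NTPDase1, 2, 3 or 8. Extract is preincubated for 3 min at 37 °C in Tris–Ringer buffer (pH 7.3). […] Three experiments in triplicate.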

For assay [3], the target named is T3, Ectonucleotide pyrophosphatase/phosphodiesterase family member 1 (Homo sapiens) (UniProt P22413).
T3 sequence (whole entry): T1 sequence (P22413 whole entry)
Briefly: Inhibition of human NPP1 using pNP-TMP as substrate at 100 uM after 20 mins by reversed-phase HPLC analysis.

For assay [4], the target named is T4, P2Y purinoceptor 11 (Homo sapiens) (UniProt Q96G91).
T4 sequence (whole entry): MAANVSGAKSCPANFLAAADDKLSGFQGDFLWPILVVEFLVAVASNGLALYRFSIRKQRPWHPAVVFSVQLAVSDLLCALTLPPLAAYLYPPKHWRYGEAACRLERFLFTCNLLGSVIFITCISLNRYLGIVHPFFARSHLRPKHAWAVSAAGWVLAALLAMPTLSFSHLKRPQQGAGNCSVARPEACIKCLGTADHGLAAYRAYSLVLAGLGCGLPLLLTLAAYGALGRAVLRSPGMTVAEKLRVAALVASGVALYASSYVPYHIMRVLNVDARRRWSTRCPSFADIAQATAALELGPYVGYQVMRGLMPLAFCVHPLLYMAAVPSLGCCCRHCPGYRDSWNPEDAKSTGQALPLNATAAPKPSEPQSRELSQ
The experiment in a line: Agonist activity at human P2Y11 receptor expressed in human 1321N1 cells assessed as increase of intracellular calcium level after 30 mins using fura-2 AM by fluorescence assay relative to ATP. Format: functional, cell-based. Background: A change in cytosolic calcium serves as a functional read-out for many receptors and channels.

For assay [5], the target named is P2Y purinoceptor 1 (Homo sapiens) (UniProt P47900). Briefly: Agonist activity at human P2Y1 receptor expressed in human 1321N1 cells assessed as increase of intracellular calcium level up to 10 uM after 30 mins using fura-2 AM by fluorescence assay. Format: functional, cell-based.
P2Y purinoceptor 1 (Homo sapiens), sequence (P47900 whole entry): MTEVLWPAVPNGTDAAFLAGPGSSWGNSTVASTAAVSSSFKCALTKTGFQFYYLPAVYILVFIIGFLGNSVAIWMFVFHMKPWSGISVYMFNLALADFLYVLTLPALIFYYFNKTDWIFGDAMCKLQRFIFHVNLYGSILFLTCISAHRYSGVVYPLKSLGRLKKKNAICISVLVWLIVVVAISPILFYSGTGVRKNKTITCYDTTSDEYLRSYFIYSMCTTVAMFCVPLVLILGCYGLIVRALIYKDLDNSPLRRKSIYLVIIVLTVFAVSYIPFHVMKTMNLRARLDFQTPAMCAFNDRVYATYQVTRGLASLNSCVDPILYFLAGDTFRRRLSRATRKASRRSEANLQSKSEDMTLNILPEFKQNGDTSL
Assay [6] concerns the target T5, Ectonucleoside triphosphate diphosphohydrolase 3 (Homo sapiens) (UniProt O75355).
T5 sequence (whole entry): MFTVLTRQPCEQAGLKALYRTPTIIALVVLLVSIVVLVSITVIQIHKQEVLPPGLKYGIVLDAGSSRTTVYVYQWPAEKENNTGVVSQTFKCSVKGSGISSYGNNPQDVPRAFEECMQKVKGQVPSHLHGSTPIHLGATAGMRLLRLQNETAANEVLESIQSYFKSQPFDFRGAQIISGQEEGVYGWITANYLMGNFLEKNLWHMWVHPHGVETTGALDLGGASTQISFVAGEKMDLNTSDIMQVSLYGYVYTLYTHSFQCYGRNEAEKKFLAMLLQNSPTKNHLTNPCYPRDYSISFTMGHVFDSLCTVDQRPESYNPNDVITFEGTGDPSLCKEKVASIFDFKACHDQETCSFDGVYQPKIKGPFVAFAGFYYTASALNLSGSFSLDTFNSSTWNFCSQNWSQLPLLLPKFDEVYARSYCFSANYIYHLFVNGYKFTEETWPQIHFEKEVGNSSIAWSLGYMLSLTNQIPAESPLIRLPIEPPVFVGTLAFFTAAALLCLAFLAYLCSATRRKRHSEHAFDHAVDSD
Briefly: Inhibition of human NTPDase-3 using ATP as substrate assessed as inorganic phosphate release at 100 uM after 15 mins relative to control. The gist of the method:
as §1

Results on five compounds are retold here after ChEMBL document CHEMBL3286381 (J Med Chem, 2014).

In general, IC50 refers to the concentration that gives 50% inhibition. The low end stands for higher potency, the high end for lower potency. By Ki is commonly meant a dissociation constant, usually derived from enzyme kinetics or from competition with a known ligand. Low readings indicate tighter binding, high ones weaker binding. The inhibition is the percentage by which the read-out fell short of the control.

The source made the active and inactive calls. The calls are words filed in the database; no cut-off is given here. Where only a bound is given, the exact number is not on record here.

As to `Nc1ncnc2c1ncn2[C@@H]1O[C@H](CO[P@@](O)(=S)OP(=O)(O)CP(=O)(O)O)[C@@H](O)[C@H]1O`, the IC50 in assay [1] is 18.7 µM. In assay [1], the inhibitory constant (Ki) is 1.3 µM. Moreover, the inhibition in assay [2] is 12.7%; in assay [3], greater than 90%; in assay [6], 24%. Also, in assay [4], the fold change (FC) was determined as 7.4. Moreover, the outcome in assay [5] was inactive.
In the case of `Nc1ncnc2c1ncn2[C@@H]1O[C@H](CO[P@](O)(=S)OP(=O)(O)C(Cl)(Cl)P(=O)(O)O)[C@@H](O)[C@H]1O`, the half-maximal inhibitory concentration (IC50) in assay [1] was determined as 0.6 µM. The affinity in assay [1], expressed as Ki, was 0.685 µM. The inhibition in assay [2] is 11.2%; in assay [3], greater than 90%; in assay [6], 21.8%. The outcome in assay [5] was inactive.
`Nc1ncnc2c1ncn2[C@@H]1O[C@H](CO[P@](O)(=S)OP(=O)(O)CP(=O)(O)O)[C@@H](O)[C@H]1O` displayed an IC50 in assay [1] of 16.3 µM. Also, the Ki in assay [1] turned out to be 4.5 µM. Also, the values for the inhibition in assay [2], in assay [3] and in assay [6] were 15.4%, greater than 90% and 26.8%, respectively. Further, the result in assay [5] was inactive.
Regarding `Nc1ncnc2c1ncn2[C@@H]1O[C@H](COP(=O)(O)CP(=O)(O)OP(O)(O)=S)[C@@H](O)[C@H]1O`, the inhibition in assay [2] was 16.3%; in assay [3] it was greater than 90%; in assay [6], 40.2%. Besides, the fold change (FC) in assay [4] came to 6.7. In assay [5], the outcome was inactive.
In turn, `Nc1ncnc2c1ncn2[C@@H]1O[C@H](CO[P@@](O)(=S)OP(=O)(O)C(Cl)(Cl)P(=O)(O)O)[C@@H](O)[C@H]1O` yielded an IC50 in assay [1] of 31.2 µM. The affinity in assay [1], expressed as Ki, was 15.2 µM. In addition, the inhibition in assay [2] was 9.9%; in assay [3], greater than 90%; in assay [6] it was 18.7%. The fold change (FC) in assay [4] amounted to 2.2. In assay [5], the outcome was inactive.
